Source: PubChem BioAssay
EBNA-1 inh: EBNA-1 DNA-binding inhibitors, primary screen, biochemical, fluorescence polarization. inhibition, % at 14.8 µM. 300,000 compounds, 0.34% hits. AID 1950, 2009; in the data active means inhibition above about 28%
ZTA DNA inh: counter-screen for EBNA-1 inhibitors: inhibitors of Epstein-Barr virus ZTA; 320,000 compounds, 0.15% hits; P03206; inhibition, % at 11 µM; ZTA-DNA binding, fluorescence polarization; in the data active means inhibition above about 33%
HNF4A DNA FP: change in binding of human HNF4A to DNA, primary screen, biochemical, fluorescence polarization, FITC-DNA | 1 h | activity change, % at 10 µM | 360,000 compounds, 0.3% hits; in the data active means activity change above about 30%, passing the limit was not always enough
LANA-H2B inh: blockers of LANA interaction with H2A/H2B – biochemical, FP readout, HTS, primary screen; inhibition, % (test concentration not listed); cell-free LANA-H2A/H2B peptide, fluorescence polarization; 320,000 compounds, 0.6% hits; Protein LANA1 (Human herpesvirus 8 type P (isolate GK18)), Q9QR71; AID 2629, 2010; in the data active means inhibition mostly above about 10%, no sharp cut-off; inactive means mostly below about 6.7%
CSN deneddyl inh: inhibitors of CSN-mediated cullin deneddylation, primary screen, biochemical, fluorescence polarization, uHTS | 360,000 compounds, 0.38% hits | Purified CSN, SCF-Nedd8-OG deneddylation | inhibition, % at 12.5 µM;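 active means pattern-corrected inhibition above about 35%, with an unprinted fluorescence ratio check between 0.5 and 1.5, limit read from the data, passing the limit was not always enough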
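Assay system: HEK293T-derived human Csn5 enzyme; quantity: 0.24 nM enzyme; medium: Tris/NaCl/DTT buffer, pH 7.5; also added: substrate SCFSkp2-Nedd8OG, 10 nM; doses: 12.5 µM compound; schedule: 90 min reaction at room temperature; signal: FP; read-out: % inhibition of substrate cleavage by Csn5; benchmarks: substrate-only high control, full reaction low control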
Bfl-1 A1 inh: caspase 3/7 activation in MEF A1-2A-BIM cells, primary screen, A1 inhibitor project, cell-based, luminescence, HTS | AID 2462, 2010 | caspase activation, % (test concentration not listed) | Caspase-Glo 3/7 luminescence, 3 h; percent of clofoctol response, vehicle zero | 330,000 compounds, 0.066% hits;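 active means over half of replicate activation scores above 10%, or exactly half above 10 with the replicate mean above 10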
CSN5 deneddyl: Csn5 deneddylation inhibitors, confirmation, biochemical, fluorescence polarization, single concentration, SCF-Nedd8OG substrate. shares compounds with CSN deneddyl inh. Csn5 deneddylation of SCF-Nedd8OG, 90 min. 540 compounds, 62% hits. AID 720654, 2013. inhibition, % at 16.6 µM; in the data active means inhibition above about 50%
MMP2 cntr CSN: MMP-2 protease inhibition counter-screen, confirmation, counter-screen for CSN deneddylation inhibitor project, biochemical, fluorescence, single concentration. inhibition, % at 16.6 µM. 540 compounds, 33% hits. recombinant MMP-2, FRET substrate fluorescence, 60 min. AID 720655, 2013. shares compounds with CSN deneddyl inh;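 active means corrected plate-normalized z-score of 5 or more, or -5 or less, or inhibition of 15% or more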
Thrombin cntr: thrombin (bovine) inhibition, counter-screen for CSN hits; shares compounds with CSN deneddyl inh; inhibition, % at 16.6 µM; 540 compounds, 49% hits; bovine thrombin cleavage of Ub4-pepOG, fluorescence polarization; AID 720656;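 active means inhibition at or above a set limit, with a fluorescence interference ratio between 0.5 and a set maximum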
Of the large screens only hits and unclear results are named; the others gave an inactive call (follow-up assays come after a bar, where shown). Sampled rows, rich in hits. Any-hit rate of the full collection: about 1.5%.

COc1ccc(NC(=O)CN(C)S(=O)(=O)c2ccc(Cl)cc2)c([N+](=O)[O-])c1	none
COC(=O)CN1C(=S)N(c2ccc(OC)cc2)C(=O)/C1=C/c1ccc(N2CCOCC2)cc1	HNF4A DNA FP 61, CSN deneddyl inh 36 | CSN5 deneddyl 175 | MMP2 cntr CSN inactive | Thrombin cntr inactive
CCOC(=O)N1CCC(NCCNC(=O)c2ccc(F)c(F)c2)CC1	none (no result: EBNA-1 inh)
CC1CCc2sc(C(=O)N3CCN(c4ncccn4)CC3)cc2C1 (stereo not drawn)	none
CCN=C1SC(C(=O)Nc2cccc(Cl)c2)CC(=O)N1CC (stereo not drawn)	none
CN(C)c1ccc(/C=C/C(=O)c2ccccc2O)cc1	CSN deneddyl inh 70.3 | CSN5 deneddyl 92.5 | MMP2 cntr CSN inactive | Thrombin cntr 65.4
O=C(N/N=C\c1c(O)ccc2ccccc12)c1ccc(S(=O)(=O)N2CCCCC2)cc1	HNF4A DNA FP 71.1, LANA-H2B inh 24.4, CSN deneddyl inh 95.5 | CSN5 deneddyl 175.6 | MMP2 cntr CSN -44.0 | Thrombin cntr inactive
CN(C)c1ccc(/C=C(/C(=O)c2ccc(Cl)cc2Cl)n2cncn2)cc1	HNF4A DNA FP 91.6, CSN deneddyl inh 79.4 (no result: LANA-H2B inh) | CSN5 deneddyl 92.9 | MMP2 cntr CSN -23.3 | Thrombin cntr 70.2
COC(=O)CC1C(=O)NCCN1C(=S)Nc1cc(C)cc(C)c1 (stereo not drawn)	none
O=C1/C(=C\c2ccc(O)c(O)c2)SC(=S)N1Cc1ccccc1	HNF4A DNA FP 68.0, CSN deneddyl inh 55.3 (no result: EBNA-1 inh, ZTA DNA inh) | CSN5 deneddyl inactive | MMP2 cntr CSN inactive | Thrombin cntr 68.1
Cc1cc(C)n2nc(SCC(=O)N3CCN(c4ccc(F)cc4)CC3)nc2n1	none (no result: EBNA-1 inh)
CCOc1cc(/C=C2\SC(=S)N(C(C(=O)O)c3ccccc3)C2=O)ccc1O (stereo not drawn)	CSN deneddyl inh 40.7 | CSN5 deneddyl 80.5 | MMP2 cntr CSN inactive | Thrombin cntr 55.2
CN(C)CCCNC(=O)c1ccc(Cl)c(S(=O)(=O)N2CCCCCC2)c1	none (no result: EBNA-1 inh)
COc1ccccc1Cc1c(-c2ccco2)nc2ccc(Br)cn12	none (no result: EBNA-1 inh, ZTA DNA inh, LANA-H2B inh, Bfl-1 A1 inh)
Cn1cccc1/C=C1\SC(=S)N(NC(=O)c2ccccc2O)C1=O	HNF4A DNA FP 101, CSN deneddyl inh 55 | CSN5 deneddyl 95 | MMP2 cntr CSN inactive | Thrombin cntr 48
COc1cc(/C=C2\SC(=Nc3ccc(Cl)c(C(=O)O)c3)NC2=O)c(Br)c(Br)c1O	HNF4A DNA FP 76, CSN deneddyl inh 198 (no result: EBNA-1 inh, ZTA DNA inh) | CSN5 deneddyl inactive | MMP2 cntr CSN -101 | Thrombin cntr inactive
CC(=O)Cc1nsc(NC(=O)c2ccc(-c3ccc(Cl)cc3Cl)o2)n1	none
O=C1C=C(Nc2ccccc2O)c2ccccc2C1=O	none
CCS(=O)(=O)C1=NN2C(=N)/C(=C\c3ccc(SCc4ccco4)o3)C(=O)N=C2S1	CSN deneddyl inh 116.5 (no result: EBNA-1 inh, ZTA DNA inh, LANA-H2B inh, Bfl-1 A1 inh) | CSN5 deneddyl inactive | MMP2 cntr CSN inactive | Thrombin cntr 54.3
